Entries after “also recorded” stand apart in the source; their conditions may differ. Peptide text beside a SMILES is read from it.
Key:
[1] = biological target: T1, h(1–572)smTas1R2 + hTas1R3 (Homo sapiens, UniProt Q8TE23, A658V/A782V/G696S/I595M/I692T/L639V/L764F/L798F/M682V/M697L/P624L/P678S/P710T/Q592E/S703N/S784D/T716M/V687A/V718I/V741A); assay: Ca2+ mobilization, chimera receptor; assay type: cell-based, human/squirrel monkey; conditions: aspartame 10mM, neotame 1mM, sucralose 2 mM; compared with hTas1R2/hTas1R3
T1 sequence (Q8TE23 20-839 Q592E/I595M/P624L/L639V/A658V/P678S/M682V/V687A/I692T/G696S/M697L/S703N/P710T/T716M/V718I/V741A/L764F/A782V/S784D/L798F): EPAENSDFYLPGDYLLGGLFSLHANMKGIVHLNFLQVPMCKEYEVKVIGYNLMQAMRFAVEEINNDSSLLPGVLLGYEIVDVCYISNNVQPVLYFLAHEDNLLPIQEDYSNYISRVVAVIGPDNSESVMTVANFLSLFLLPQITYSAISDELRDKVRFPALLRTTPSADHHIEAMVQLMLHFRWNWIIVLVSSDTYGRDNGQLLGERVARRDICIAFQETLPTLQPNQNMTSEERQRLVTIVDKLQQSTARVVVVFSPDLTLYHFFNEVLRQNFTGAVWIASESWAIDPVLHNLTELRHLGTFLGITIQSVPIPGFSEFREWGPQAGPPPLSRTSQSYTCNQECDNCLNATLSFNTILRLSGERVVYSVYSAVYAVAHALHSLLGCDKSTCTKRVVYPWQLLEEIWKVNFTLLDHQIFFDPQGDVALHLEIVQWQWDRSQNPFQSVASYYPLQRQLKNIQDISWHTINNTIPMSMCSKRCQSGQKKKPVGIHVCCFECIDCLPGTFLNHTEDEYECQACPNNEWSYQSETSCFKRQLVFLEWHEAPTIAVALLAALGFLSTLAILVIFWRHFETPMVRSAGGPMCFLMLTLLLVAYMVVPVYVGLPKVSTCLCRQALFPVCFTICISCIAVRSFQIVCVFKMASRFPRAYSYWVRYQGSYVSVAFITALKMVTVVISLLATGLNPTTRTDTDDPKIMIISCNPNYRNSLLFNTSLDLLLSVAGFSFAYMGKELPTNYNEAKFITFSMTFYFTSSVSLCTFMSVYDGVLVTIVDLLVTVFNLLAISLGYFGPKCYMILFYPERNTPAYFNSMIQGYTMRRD
T1 sequence (Q7RTX0 21-852 partner): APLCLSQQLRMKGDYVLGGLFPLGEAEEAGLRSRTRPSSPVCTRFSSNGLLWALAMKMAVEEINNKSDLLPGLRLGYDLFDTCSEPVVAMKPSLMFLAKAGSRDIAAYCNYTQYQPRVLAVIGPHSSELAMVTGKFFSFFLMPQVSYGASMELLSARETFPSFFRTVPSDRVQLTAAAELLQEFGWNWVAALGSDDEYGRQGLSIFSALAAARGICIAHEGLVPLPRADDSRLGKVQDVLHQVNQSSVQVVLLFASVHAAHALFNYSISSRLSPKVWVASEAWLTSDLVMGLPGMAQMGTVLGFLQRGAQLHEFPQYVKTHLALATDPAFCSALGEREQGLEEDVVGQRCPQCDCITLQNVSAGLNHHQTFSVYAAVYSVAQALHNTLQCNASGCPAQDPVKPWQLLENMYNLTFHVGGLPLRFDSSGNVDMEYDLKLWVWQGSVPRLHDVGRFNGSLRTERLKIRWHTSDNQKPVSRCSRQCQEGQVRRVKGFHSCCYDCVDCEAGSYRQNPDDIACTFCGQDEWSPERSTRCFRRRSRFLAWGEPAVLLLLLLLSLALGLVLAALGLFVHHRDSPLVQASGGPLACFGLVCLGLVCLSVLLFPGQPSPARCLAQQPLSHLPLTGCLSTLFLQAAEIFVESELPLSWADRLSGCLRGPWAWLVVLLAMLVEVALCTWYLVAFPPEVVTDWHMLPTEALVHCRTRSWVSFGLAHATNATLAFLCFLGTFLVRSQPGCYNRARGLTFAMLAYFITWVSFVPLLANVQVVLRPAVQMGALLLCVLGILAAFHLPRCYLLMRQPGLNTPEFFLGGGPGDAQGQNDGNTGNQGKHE
In short: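 HEK293E cells grown at 37°C in Opti-MEM with 5% FBS and seeded at 50,000/well. Cells co-lipofected with Tas1R plasmids and Gα16-gust44 (0.06 μg each per well); medium changed at 20 h, assayed 24 h later. Cells loaded 1 h with Fluo-4 AM in HEPES-buffered HBSS. Tastant added at 30 s; fluorescence (ex 488/em 525 nm) read every 2 s for 150 s more. ΔF/F normalised to human receptor maximal sucralose response; mean ± SEM, three independent experiments.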

[2] = biological target: sm(1–567)hTas1R2 + hTas1R3 (Saimiri sciureus, UniProt A3QP08, A682V/A736V/D779S/E587Q/F759L/F793L/I713V/L619P/L692M/M590I/M711T/N698S/S673P/S691G/T687I/T705P/V634L/V653A/V677M/V777A); assay: Ca2+ mobilization, chimera receptor; assay type: cell-based, human/squirrel monkey; conditions: aspartame 10mM, neotame 1mM, sucralose 2 mM; compared with hTas1R2/hTas1R3

Structure (SMILES) | calcium response to sweetener [1] | calcium response to sweetener [2]
COC(=O)[C@H](Cc1ccccc1)NC(=O)[C@@H](N)CC(=O)O [aspartame, L-α-aspartly-L-phenylalanine methyl ester] (H-Asp-Phe-OMe) | significantly reduced responses; also recorded: significant reduction of the response | no responses
COC(=O)[C@H](Cc1ccccc1)NC(=O)[C@H](CC(=O)O)NCCC(C)(C)C [neotame] | significantly reduced responses; also recorded: significant reduction of the response | no responses
OC[C@H]1O[C@H](O[C@]2(CCl)O[C@H](CCl)[C@@H](O)[C@@H]2O)[C@H](O)[C@@H](O)[C@H]1Cl [sucralose] | significant reduction of the response | significant increase of the response
